Experimental data taken from ChEMBL document CHEMBL1156758, “Quantitative analyses of aggregation, autofluorescence, and reactivity artifacts in a screen for inhibitors of a thiol protease” (J Med Chem, 2010).

Legend:
[1] = Inhibition of Beta-lactamase AmpC by quantitative high throughput screening
Cruzipain [2] = biological target: T1, Cruzipain (Trypanosoma cruzi, UniProt P25779); experiment: Inhibition of Trypanosoma cruzi cruzain by quantitative high throughput screening
How it was run: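 1536-well qHTS in 100 mM acetate pH 5.5 with 5 mM DTT, 4 μL final volume. Two conditions: 0.01% Triton X-100 with 1.5 nM cruzain, or 0.00005% Triton with 3 nM cruzain. Seven compound concentrations from 57.5 μM to 3.7 nM, preincubated 15 min at room temperature. Then 2 μM Z-Phe-Arg-AMC added. Fluorescence (ex 340/em 450) read kinetically over 60 s. Initial-rate data fitted to a four-parameter Hill equation.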

Cruzipain [3] = biological target: T1, Cruzipain; experiment: Inhibition of Trypanosoma cruzi cruzain by Flexstation microplate spectrofluorimetry
How it was run: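 Secondary 96-well assay: 0.4 nM cruzain in 0.1 M sodium acetate pH 5.5, 5 mM DTT, with or without 0.01% Triton X-100. Compound from 200x DMSO stock preincubated with enzyme 15 min. Reaction started with Z-Phe-Arg-AMC at 2.5 μM final (Km 2 μM) and followed for 5 min. Percent inhibition taken from initial rates versus a DMSO control. Each assay run at least twice.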

T1 sequence (P25779 whole entry): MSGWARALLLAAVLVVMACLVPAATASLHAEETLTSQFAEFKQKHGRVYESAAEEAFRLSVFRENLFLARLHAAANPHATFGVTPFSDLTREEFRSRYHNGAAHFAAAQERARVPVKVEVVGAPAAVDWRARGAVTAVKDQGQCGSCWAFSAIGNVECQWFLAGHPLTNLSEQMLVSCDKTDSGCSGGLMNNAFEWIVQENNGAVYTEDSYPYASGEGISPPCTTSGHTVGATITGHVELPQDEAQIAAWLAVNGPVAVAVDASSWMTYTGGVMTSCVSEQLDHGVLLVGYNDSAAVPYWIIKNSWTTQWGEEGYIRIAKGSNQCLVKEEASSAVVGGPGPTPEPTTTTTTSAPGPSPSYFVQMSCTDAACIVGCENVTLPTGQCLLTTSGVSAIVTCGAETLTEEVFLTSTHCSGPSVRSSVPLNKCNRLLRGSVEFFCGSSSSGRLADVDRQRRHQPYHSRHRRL

| SMILES | IC50 [1] [µM] | IC50 (Cruzipain [2]) [µM] | IC50 (Cruzipain [3]) [µM] |
| --- | --- | --- | --- |
| O=[N+]([O-])c1ccccc1S(=O)(=O)NC[C@H]1CC[C@H](CNCC2CCc3ccccc3C2)CC1 (some centres not stated) | 13 | > 60 | > 120 |
| CCCCC/C=C\C/C=C\C/C=C\C/C=C\CCCC(=O)Nc1ccc(O)cc1 | 10 | > 60 | 30 |
| Cc1cc(NC(=O)c2cc(CC(C)C)on2)no1 | 4 | > 60 | 120 |
| COc1ccc(S(=O)(=O)Nc2nc3ccccc3nc2NCc2ccc3c(c2)OCO3)cc1 | – | – | 12 |
| O=C(Nc1nc(-c2ccc(S(=O)(=O)N3CCCCCC3)cc2)cs1)c1cccs1 | 8 | > 60 | 12 |
| Oc1cc(-c2ccc(Cl)c(Cl)c2)[nH]n1 | 13 | > 60 | 12 |
| O=C(CS[n+]1cc(-c2ccc(F)cc2)cs1)NC(=O)NCc1ccco1 | 3 | > 60 | 60 |
| O=C(CSc1nnc(-c2ccccc2)o1)N1CCN(c2ccccc2)CC1 | 13 | > 60 | 30 |
| CCn1ccnc1C(O)c1cccc(OC)c1OC (configuration not stated) | 4 | > 60 | > 120 |
| O=C(Nc1ccc(/N=N/c2ccccc2)cc1)c1cccc(Cl)c1 | – | – | 12 |
| Cc1ccc(Cl)cc1NC(=O)CCC(=O)Nc1cc(Cl)ccc1C | – | – | 12 |
| C=C(C)CSc1cc(N)c(C#N)c(-c2ccc(C)cc2)c1C#N | 6 | > 60 | 12 |
| Cc1ccc(NC(=O)CSC(N)=O)cc1Cl | 13 | > 60 | > 120 |
| CCc1ccc(C(=O)CSC2=C(C#N)C(c3ccco3)C(C(C)=O)=C(C)N2)cc1 (configuration not stated) | 13 | > 60 | 30 |
| c1ccc(-c2cc3c(NCC4COc5ccccc5O4)ncnc3s2)cc1 (configuration not stated) | – | – | 12 |
| CCN(Cc1ccccc1)c1nc2c(S(=O)(=O)c3ccccc3)nnn2c2ccc(Cl)cc12 | – | – | 12 |
| Cc1cccc(NS(=O)(=O)c2ccc(C)c(C(=O)OCC(=O)Nc3cc(C)on3)c2)c1 | 10 | > 60 | 30 |
| O=C(Cn1c(=O)oc2ccccc21)Nc1oc(-c2ccccc2)c(-c2ccccc2)c1O | 13 | > 60 | 12 |
| O=C(Nc1nc(-c2cccs2)cs1)c1ccc(S(=O)(=O)N2CCCC2)cc1 | 13 | > 60 | 12 |
| O=C(COC(=O)c1cccc(Oc2ccccc2)c1)Nc1nnc(-c2ccccc2)o1 | 16 | > 60 | 12 |
| Cn1c(C(C#N)C(=O)c2sc3ccccc3c2Cl)nc2ccccc21 (configuration not stated) | 13 | > 60 | 12 |

| SMILES | IC50 [1] [µM] | IC50 (Cruzipain [2]) [µM] | IC50 (Cruzipain [3]) [µM] |
| --- | --- | --- | --- |
| O=C(COC(=O)c1cc(-c2ccco2)nc2ccccc12)NCc1ccc2c(c1)OCO2 | 13 | > 60 | 30 |
| COC(=O)c1ccc(-c2nc(-c3ccc(Br)o3)no2)cc1 | 4 | > 60 | 30 |
| Cc1ccc(C(=O)Nc2nc(-c3cc(Cl)sc3Cl)cs2)cc1 | – | – | 12 |
| COc1ccc(C(=O)Nc2nncs2)c(OC)c1 | 4 | > 60 | > 120 |
| O=C(c1ccccc1)c1cn(CC(=O)N2CCCC2)c2ccccc12 | 4 | > 60 | 120 |
| Cc1cc(=O)oc2cc(OCC#N)ccc12 | 4 | > 60 | > 120 |
| Cc1sc(NC(=S)NC(=O)C2CCCCC2)c(C(N)=O)c1C | – | – | 12 |
| Cn1cnnc1SCC(=O)Nc1sc2c(c1C(N)=O)CCC2 | 10 | > 60 | 120 |
| CCSc1nnc(NC(=O)c2ccc(Br)s2)s1 | 10 | > 60 | 12 |
| NC(=O)SCC(=O)Nc1cccc(Cl)c1 | 8 | > 60 | > 120 |
| O=C(Nc1nc(-c2cccc(Br)c2)cs1)Oc1ccccc1 | – | – | 30 |
| Cc1ccc(-c2csc(NC(=O)c3ccno3)n2)cc1 | 8 | > 60 | > 120 |
| N#Cc1c(-c2ccccc2)cc(-c2ccco2)c(C#N)c1N | 6 | > 60 | 12 |
| O=C(CSCc1ccc(Cl)cc1)c1ccco1 | 10 | > 60 | 120 |
| Cc1cc(NC(=O)Cc2cccs2)no1 | 13 | > 60 | 30 |
| COc1ccc(/C=N/NC(=O)c2ccc(Br)cc2)cc1Cn1cc(Cl)cn1 | – | – | 12 |
| C=CCNC(=O)c1cc([N+](=O)[O-])cc2c(=O)[nH]c(Nc3ccc(Cl)c(Cl)c3)nc12 | 2 | > 60 | – |
| O=c1c(O)c(-c2ccc(O)c(O)c2)oc2cc(O)ccc12 [FISETIN] | 13 | > 60 | 30 |
| CCCCCCNC(=O)Nc1ccc(S(=O)(=O)Nc2ccc(CCNC[C@H](O)COc3ccc(O)cc3)cc2)cc1 [L-755507] | – | > 60 | 12 |
| O=C(c1ccc(OCCN2CCCCC2)cc1)c1c(-c2ccc(O)cc2)sc2cc(O)ccc12 [RALOXIFENE] | 5 | > 60 | – |
